Shown are actives, neighbours in structure and some others; about 11% of the full set was active somewhere.
TNAP act DEA: human TNAP activation, intermediate phosphate acceptor | P05186 | 64,000 tested, under 10 active | purified TNAP, CDP-star luminescence, 100 mM DEA, 30 min; hits give high values; scale: 0 levamisole-inhibited, 1 vehicle-only enzyme | activation factor at 20 µM;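 active means activation factor of at least 2 at 20 µM, relative to controls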
S1P1 ag-PAM: activates or potentiates agonism at human S1P1 receptor. S1P1 CRE-bla cells, forskolin, beta-lactamase FRET, potentiator mode; S1P1 agonist co-added at EC20, 2 nM; 100% = saturating reference agonist, 0% = basal. activation, % at 9.5 µM. actives 0.57% (n = 56,000). AID 449;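 active means activation above a cutoff set at the mean activation of all tested compounds plus 3 SD, cut at about 54% in these data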;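 further: forskolin at 4 µM as EC80 and the EC20 agonist is SEW2871; 100% = SEW2871 at its EC100 plus forskolin at EC80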
Target sequence (P21453 whole entry, looked up): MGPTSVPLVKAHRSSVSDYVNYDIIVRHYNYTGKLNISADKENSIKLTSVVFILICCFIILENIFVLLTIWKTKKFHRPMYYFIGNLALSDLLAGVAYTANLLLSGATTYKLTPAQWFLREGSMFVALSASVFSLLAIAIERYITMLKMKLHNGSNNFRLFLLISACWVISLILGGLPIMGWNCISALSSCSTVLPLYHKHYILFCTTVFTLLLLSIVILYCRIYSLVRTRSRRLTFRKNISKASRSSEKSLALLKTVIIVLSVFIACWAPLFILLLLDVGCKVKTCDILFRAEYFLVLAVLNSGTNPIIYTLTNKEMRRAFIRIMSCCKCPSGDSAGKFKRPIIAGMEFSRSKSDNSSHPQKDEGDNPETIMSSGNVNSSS
S1P3 agonist: agonists of human S1P3 receptor | Q99500 | S1P3 NFAT-BLA reporter cells, agonism, FRET ratio; relative to 1 µM S1P, basal subtracted | actives 0.1% (n = 60,000) | AID 373 | activation, % at 4.5 µM;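 active means activation above the screen-wide mean plus 3 SD, cut at about 4.5% in these data, passing the limit was not always enough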
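Material: Human S1P3 NFAT-BLA reporter CHO cells | Incubation: Overnight plating, 4 h compound 37 °C, 2 h substrate RT | Signal: FRET β-lactamase substrate fluorescence, excitation 405 nm, 460/535 nm emission ratio, background-subtracted | Compound: 4.5 µM final, single dose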
M1 antagonist: antagonists of rat M1 muscarinic receptor; AID 628; B-score at 10 µM; P08482; CHO-M1 cells, Fluo-4 calcium, ACh EC80 antagonist mode; hits give low values; actives 3.4% (n = 64,000);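 active means calcium fluorescence response, raw or row-and-column corrected B-score, differing from the plate sample mean either way at a set confidence level, mostly lower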
M1 agonist: M1 muscarinic receptor agonism. CHO-M1 cells, Fluo-4 calcium fluorescence, agonist mode; hits give high values. B-score at 10 µM. actives 3% (n = 64,000);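 active means fluorescence rise, raw or as B-score row- and column-corrected plate score, outside the 99.7% band of its plate's samples, either direction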
D1 mod: allosterically modulates the human D1 dopamine receptor; P21728; HEK293 D1, CRE-luciferase, dopamine EC30 potentiation; actives deviate in either direction; B-score at 10 µM; actives 5.9% (n = 58,000); AID 641;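 active means luminescence count or its row- and column-corrected plate score outside the 99.7% band of the plate's sample wells, on either side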
D1 PAM confirm: D1 receptor (human) allosteric modulation, confirmed. HEK293 D1 CRE-luciferase, dopamine EC30 potentiation; hits give high values. shares compounds with D1 mod. luminescence at 10 µM. actives 88% (n = 2,200);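 active means luminescence in either of two replicates above the same-plate mean plus 3 SD of the low-dose dopamine control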
D1 ag no DA: secondary test of D1 modulators: activity without dopamine; actives 0.8% (n = 1,900); AID 646; luminescence at 10 µM; shares compounds with D1 mod; HEK293 D1 CRE-luciferase, luminescence, no dopamine; hits give high values; in the data active means luminescence above about 3900
Isoprot counter: isoproterenol response counter-screen activity for D1 modulators. luminescence at 10 µM. HEK293 D1 CRE-luciferase, isoproterenol EC30 counter-screen; hits give high values. shares compounds with D1 mod. AID 647. actives 63% (n = 2,200);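 active means luminescence in either replicate above plate mean of wells with a partly effective reference agonist dose plus 3 SD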;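 further: isoproterenol raises cAMP through native beta-adrenoceptor Gs so signal bypasses D1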
An asterisk follows results filed as active.

Screening CC(C)C(=O)Nc1cccc(C(=O)NCc2ccc3c(c2)OCO3)c1 returned TNAP act DEA 1, S1P1 ag-PAM 7, S1P3 agonist -1, M1 antagonist 0.24, M1 agonist 0.38 and D1 mod -0.65.
`CCC(=O)N1CCN(c2ccc(NC(=O)c3ccc4c(c3)OCO4)cc2)CC1` gave TNAP act DEA 0.9, S1P1 ag-PAM 14, S1P3 agonist 0, M1 antagonist -1, M1 agonist 0.19 and D1 mod -0.34.
`COc1ccc(CCN2CC(C#N)=C3c4cc(OC)c(OC)cc4CCN3C2)cc1OC` gave TNAP act DEA 1, S1P1 ag-PAM -10, S1P3 agonist -1, M1 antagonist -0.49, M1 agonist 2.2, D1 mod 5*, D1 PAM confirm 14004*, D1 ag no DA 1736 and Isoprot counter 5556*.
CCc1nn(CC(=O)O)c(=O)c2ccccc12 was read as TNAP act DEA 0.9, S1P1 ag-PAM -17, S1P3 agonist 0, M1 antagonist -0.37, M1 agonist 0.031 and D1 mod 0.26.
For Cc1cc(C)c(C)c(OCC(=O)NCc2nc(-c3ccccc3)no2)c1 the results were TNAP act DEA 0.9, S1P1 ag-PAM -4, S1P3 agonist 1, M1 antagonist 0.43, M1 agonist -0.18 and D1 mod -0.0033.
`O=C(CSc1nc2ccccc2c(=O)[nH]1)Nc1ccc(S(=O)(=O)N2CCCC2)cc1` gave TNAP act DEA 0.9, S1P1 ag-PAM 37, S1P3 agonist -1, M1 antagonist -0.44, M1 agonist 0.36 and D1 mod 1.2.
Screening Cc1nc2ccccc2n1CC(O)Cn1c(C(F)(F)F)nc2ccccc21 (stereo not given) returned TNAP act DEA 0.9, S1P1 ag-PAM -1, S1P3 agonist -1, M1 antagonist -0.071, M1 agonist 0.42 and D1 mod -0.47.
For CCCn1c(=NC(=O)c2ccco2)c(C(=O)OCC)cc2c(=O)n3ccccc3nc21 the results were TNAP act DEA 1, S1P3 agonist 0, M1 antagonist -1.1, M1 agonist 0.81, D1 mod 6.1*, D1 PAM confirm 16752*, D1 ag no DA 1572 and Isoprot counter 2932.
COc1cccc(CSc2nc3sc(C)c(C)c3c(=O)n2Cc2ccco2)c1 was read as TNAP act DEA 0.9, M1 antagonist 0.27, M1 agonist 2.9 and D1 mod -0.0025.
COc1ccc2cc3c(N)nn(C(=O)Cc4ccccc4OC)c3nc2c1 was read as TNAP act DEA 0.9, S1P1 ag-PAM 39, S1P3 agonist -2, M1 antagonist 0.12, M1 agonist 1.6, D1 mod 2.6*, D1 PAM confirm 8828*, D1 ag no DA 1504 and Isoprot counter 3504.
`O=C(O)c1cccc(S(=O)(=O)N2CCSCC2)c1` gave TNAP act DEA 1, S1P1 ag-PAM -2, S1P3 agonist -1, M1 antagonist 0.07, M1 agonist -0.85 and D1 mod -0.064.
Screening COC(=O)c1cc(Br)c(=O)n(-c2cc(C)on2)c1 returned TNAP act DEA 0.9, S1P1 ag-PAM 7, S1P3 agonist -4, M1 antagonist 0.025, M1 agonist -0.084 and D1 mod -0.18.
`COc1cccc(-c2nnc3sc(C4CCCCC4)nn23)c1` gave TNAP act DEA 0.8, S1P1 ag-PAM 80*, S1P3 agonist -1, M1 antagonist 1, M1 agonist -0.51, D1 mod 5.5*, D1 PAM confirm 12024*, D1 ag no DA 1460 and Isoprot counter 3564*.

Screening data deposited in PubChem by several laboratories.
